One series concerns Pseudomonas aeruginosa. The series is described as follows: Antimicrobial activity against Pseudomonas aeruginosa ATCC 27853 after 24 hrs by microdilution assay. The format is functional. Conditions: ATCC 27853, 24 h.
The next series relates to Staphylococcus aureus. In words: Antimicrobial activity against Staphylococcus aureus ATCC 25923 after 24 hrs by microdilution assay. The series is classed as functional. As to conditions: ATCC 25923, 24 h. In general terms: Broth dilution looks for growth in wells or tubes with falling amounts of substance.
Series [1] deals with T47D. The series is described as follows: Growth inhibition of human T47D cells at 126.7 uM. The series is classed as functional. Conditions: read-out: GI. Put shortly:
(§1)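 Vero, LS180, SiHa, T47D or primary HSF cells were seeded at 10^4 cells per mL and preincubated in microtiter plates. Compounds were added at 10 or 50 µg mL⁻¹ (printed µM equivalents depend on the compound) and incubated 72 h. End-point was BrdU labelling read spectrophotometrically on an ELISA reader. Growth inhibition is % versus untreated controls; triplicates.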

Series [2] has as its system SiHa. The series is described as follows: Growth inhibition of human SiHa cells at 126.7 uM. The format is functional. Conditions: read-out: GI. The essentials: as §1
The nature of series [3]: Growth inhibition of human LS180 cells at 126.7 uM. The format is functional. Conditions: read-out: GI. Put shortly:
as §1

The nature of series [4]: Lipophilicity, log kw in methanol aqueous system at pH 3.5. The series is classed as physicochemical. Put shortly: (§2)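 RP-HPLC on an octadecyl silica column (150 × 4.6 mm, 5 µm) at 22 ± 1 °C, flow 1.0 mL min⁻¹, UV detection at 254 nm. Mobile phase was methanol, acetonitrile or dioxane with water and 0.01 M phosphate buffer pH 3.5 containing 0.05 M DEA. log k_W was extrapolated to pure water by regression.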

Series [5] can be described thus: Antiproliferative activity against human skin fibroblast assessed as cell viability at 100 uM by MTT assay. As to conditions: human skin fibroblasts, read-out: Activity. The series is classed as cell-based. The essentials: (§3)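 MTT viability assay on primary human skin fibroblasts grown in DMEM with 10% FBS and penicillin/streptomycin. Compounds were dissolved in DMSO and given at 1, 50 or 100 µM for 24 h. Cells were washed in HEPES-buffered medium (pH 7.4) and then given MTT 0.5 mg mL⁻¹ for 45 min at 37 °C. Formazan was dissolved in DMSO and read at 570 nm. Viability is % of control; three independent measurements.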
A general note: Formazan colour is commonly taken as a measure of viable cells.

Series [6] deals with T47D. In words: Growth inhibition of human T47D cells at 25.3 uM. The series is classed as functional. Conditions: read-out: GI. The essentials: as §1
A short description of series [7]: Growth inhibition of african green monkey Vero cells at 25.3 uM. The format is cell-based. Conditions: chlorocebus sabaeus, read-out: GI. Put shortly: as §1
In series [8] the test system is HeLa. The series is described as follows: Antiproliferative activity against human HeLa cells assessed as cell viability at 1 uM by MTT assay. The series is classed as functional. As to conditions: read-out: Activity. Put shortly: (§4)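 Log-phase cells, kept in supplemented RPMI 1640 (HSF in DMEM/10% FBS) at 37 °C, 5% CO2, were exposed 24 h to 1, 50 or 100 µM compound from DMSO. They were washed, given 0.5 mg/mL MTT in HEPES buffer pH 7.4 for 45 min at 37 °C, and formazan was dissolved in DMSO and read at 570 nm. Values are % viability versus control from three independent measurements.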

The nature of series [9]: Antiproliferative activity against human RPMI cells assessed as cell viability at 50 uM by MTT assay. The series is classed as functional. As to conditions: read-out: Activity. Put shortly: as §4
Series [10] is described as follows: Antiproliferative activity against human skin fibroblast assessed as cell viability at 1 uM by MTT assay. The series is classed as cell-based. Conditions: human skin fibroblasts, read-out: Activity. Put shortly:
as §4

Series [11] concerns HeLa. The series is described as follows: Antiproliferative activity against human HeLa cells assessed as cell viability at 50 uM by MTT assay. The series is classed as functional. Conditions: read-out: Activity. Put shortly:
as §4

Series [12] is described as follows: Antiproliferative activity against human RPMI cells assessed as cell viability at 100 uM by MTT assay. The format is functional. As to conditions: read-out: Activity. Put shortly:
as §4

A short description of series [13]: Growth inhibition of african green monkey Vero cells at 126.7 uM. The series is classed as cell-based. Conditions: chlorocebus sabaeus, read-out: GI. The essentials: as §1
Series [14] in a line: Antiproliferative activity against human RPMI cells assessed as cell viability at 1 uM by MTT assay. The series is classed as functional. Conditions: read-out: Activity. The essentials:
as §4

Series [15] is described as follows: Growth inhibition of human skin fibroblast at 126.7 uM. The series is classed as cell-based. Conditions: human skin fibroblasts, read-out: GI. The essentials: as §1
A short description of series [16]: Growth inhibition of human LS180 cells at 25.3 uM. The series is classed as functional. Conditions: read-out: GI. The essentials:
as §1

Series [17] can be described thus: Antiproliferative activity against human skin fibroblast assessed as cell viability at 50 uM by MTT assay. As to conditions: human skin fibroblasts, read-out: Activity. The series is classed as cell-based. Put shortly:
as §3

The nature of series [18]: Growth inhibition of human skin fibroblast at 25.3 uM. The format is cell-based. Conditions: human skin fibroblasts, read-out: GI. Put shortly:
as §1

In series [19] the test system is HeLa. In words: Antiproliferative activity against human HeLa cells assessed as cell viability at 100 uM by MTT assay. The series is classed as functional. Conditions: read-out: Activity. The essentials:
as §4

Series [20] in a line: Lipophilicity, log kw in acetonitrile aqueous system at pH 3.5. The series is classed as physicochemical. Put shortly: as §2
Series [21] can be described thus: Lipophilicity, log kw in dioxane aqueous system at pH 3.5. The series is classed as physicochemical. Conditions: buffer. The essentials: as §2
For series [22], the system named is SiHa. In words: Growth inhibition of human SiHa cells at 25.3 uM. The format is functional. As to conditions: read-out: GI. Put shortly:
as §1

The subject of series [23] is T47D. In words: Growth inhibition of human T47D cells at 29.3 uM. The format is functional. As to conditions: read-out: GI. The essentials: as §1
Series [24] relates to T47D. In words: Induction of DNA damage in human T47D cells at 29.3 uM. The format is functional, cell-based. Put shortly: (§5)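 Cells were treated at 29.3 µM (10 µg mL⁻¹) and washed twice with PBS. DNA was isolated with lysis buffer plus proteinase K, or cells were lysed as agarose plugs. Samples ran on 1% agarose with propidium iodide at 120 V for 1.5 h at room temperature […]. Experiments were repeated three times. The comet assay was also run on T47D.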

In series [25] the test system is LS180. The series is described as follows: Induction of DNA damage in human LS180 cells at 29.3 uM. The series is classed as functional, cell-based. The essentials: as §5
A short description of series [26]: Growth inhibition of human skin fibroblast at 29.3 uM. The series is classed as cell-based. Conditions: human skin fibroblasts, read-out: GI. The essentials: as §1
In series [27] the test system is T47D. In words: Effect on superoxide dismutase gene expression in human T47D cells at 29.3 uM. The series is classed as functional, cell-based. Put shortly: (§6)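 LS180 and T47D cells were incubated at 29.3 µM (10 µg mL⁻¹). SOD gene expression was visualised by electrophoresis on 1% agarose gel against an untreated control.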
The subject of series [28] is SiHa. In words: Induction of DNA damage in human SiHa cells at 29.3 uM. The format is functional, cell-based. The essentials:
as §5

Series [29] can be described thus: Growth inhibition of african green monkey Vero cells at 29.3 uM. Conditions: chlorocebus sabaeus, read-out: GI. The format is cell-based. The essentials: as §1
For series [30], the system named is T47D. The series is described as follows: Growth inhibition of human T47D cells at 146.7 uM. The format is functional. As to conditions: read-out: GI. Put shortly:
as §1

Series [31] in a line: Growth inhibition of human LS180 cells at 146.7 uM. The series is classed as functional. As to conditions: read-out: GI. Put shortly: as §1
Series [32] is described as follows: Growth inhibition of human LS180 cells at 29.3 uM. The format is functional. As to conditions: read-out: GI. The essentials:
as §1

Series [33] concerns SiHa. The series is described as follows: Growth inhibition of human SiHa cells at 146.7 uM. The format is functional. Conditions: read-out: GI. The essentials:
as §1

For series [34], the system named is SiHa. The series is described as follows: Growth inhibition of human SiHa cells at 29.3 uM. The series is classed as functional. Conditions: read-out: GI. Put shortly:
as §1

Series [35] deals with LS180. The series is described as follows: Effect on superoxide dismutase gene expression in human LS180 cells at 29.3 uM. The format is functional, cell-based. Put shortly: as §6
Series [36] in a line: Growth inhibition of african green monkey Vero cells at 146.7 uM. The format is cell-based. As to conditions: chlorocebus sabaeus, read-out: GI. Put shortly: as §1
Series [37] in a line: Growth inhibition of human skin fibroblast at 146.7 uM. The format is cell-based. As to conditions: human skin fibroblasts, read-out: GI. Put shortly:
as §1

In a further series the test system is Vero. The series is described as follows: Induction of DNA damage in african green monkey Vero cells at 29.3 uM. The series is classed as cell-based. As to conditions: chlorocebus sabaeus. Put shortly:
as §5

The term MIC denotes the least concentration at which growth counts as inhibited.

≈ marks a conversion by molar mass, not a printed value. Calls of active or inactive are those of the source. The calls are words filed in the database; no cut-off is given here.

With `O=C(N[C@H](CO)[C@H](O)c1ccc([N+](=O)[O-])cc1)C(Cl)Cl` [CHLORAMPHENICOL], the MIC was above 387 µM in the series with Pseudomonas aeruginosa and 12.4 µM (≈ 4.01 µg/mL) against Staphylococcus aureus.
In the case of `Clc1ccc(N2CCn3c(COc4ccc(Cl)cc4Cl)nnc32)cc1`, the inhibition of growth at 126.7 µM in the series with T47D [1] came out at 48%; with SiHa [2] it was 41%; in series [3], 54%. The logKw in [4] was 4.85; in series [20], 3.75; in [21] it was 4.15. In addition, the viability at 100 µM in [5] came out at 86.8%; in [12], 24.5%; in the series with HeLa [19] it was 56.3%. For the same compound, the results for the inhibition of growth at 25.3 µM (in the series on T47D [6]; in series [16]; with SiHa [22]) were 28%, 48% and 35%, respectively. Moreover, the figures for the inhibition at 25.3 µM in series [7] and in [18] were 20% and 7%, respectively. For the same compound, the results for the viability at 1 µM (in the series with HeLa [8]; in series [10]; in series [14]) were 68.4%, 83% and 98.4%, respectively. The viability at 50 µM in series [9] was 24.4%; in the series with HeLa [11] it was 59.9%; in series [17] it was 83.9%. The inhibition at 126.7 µM in series [13] amounted to 28%; in [15], 10%.
Turning to `Cc1cc(Cl)ccc1OCc1nnc2n1CCN2c1ccccc1`, the inhibition of growth at 29.3 µM with T47D [23] was determined as 25%; in [32], 35%; in the series on SiHa [34], 30%. The outcome in the series on T47D [24], with LS180 [25], with T47D [27], with SiHa [28] and with LS180 [35] was Active. In addition, the logKw amounted to 1.62 in series [4], 1.36 in series [20] and 1.17 in [21]. Besides, the viability at 100 µM in series [5] worked out at 72.5%; in series [12], 108%; in the series on HeLa [19], 75.9%. Further, the inhibition at 29.3 µM in [26] was found to be 4%; in series [29], 20%. Also, the figures for the viability at 1 µM (in the series on HeLa [8]; in series [10]; in series [14]) were 65.6%, 79.2% and 112%, respectively. In addition, the viability at 50 µM was determined as 114% in [9], 75.1% in the series with HeLa [11] and 76.8% in series [17]. Moreover, the values for the inhibition of growth at 146.7 µM (in the series with T47D [30]; in [31]; in the series on SiHa [33]) were 40%, 39% and 30%, respectively. The inhibition at 146.7 µM in series [36] was 20%; in [37] it was 8%. For the same compound, the result with Vero was Active.

(Values after ChEMBL document CHEMBL1149773, “Synthesis, determination of the lipophilicity, anticancer and antimicrobial properties of some fused 1,2,4-triazole derivatives” (Eur J Med Chem, 2008).)
